Assay outcomes (PubChem)
Hits are enriched below; roughly 3% of the tested compounds scored in any of these assays.
esBAF inh: SWI/SNF esBAF complex inhibition | reporter increase, % at 12.5 µM | 2% of 350,000 active | mouse ES cells, Bmi1-luciferase knock-in reporter, 24 h; 100% = twice the neutral-well signal | AID 602393; in the data active = activation above about 40%; inconclusive = no clear call, values can overlap the other calls;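 note: 0% = median of the plate's neutral control wells and 100% = double that signal; a rise in the Bmi1 reporter signal indicates esBAF inhibition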
CASP6 VEID inh: blocks human caspase-6 cleavage activity; 0.53% of 350,000 active; P55212; inhibition, % at 12.5 µM; AID 686996; purified caspase-6, Z-VEID-R110 cleavage fluorescence;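 active = mean inhibition across replicates at least about 35%, with every replicate also reaching that limit, limit read from the data; inconclusive = only one of the two criteria met; inactive = neither criterion met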;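 note: 0% = median of neutral control wells and 100% = no fluorescence left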
Target sequence (P55212 24-179 limits assumed): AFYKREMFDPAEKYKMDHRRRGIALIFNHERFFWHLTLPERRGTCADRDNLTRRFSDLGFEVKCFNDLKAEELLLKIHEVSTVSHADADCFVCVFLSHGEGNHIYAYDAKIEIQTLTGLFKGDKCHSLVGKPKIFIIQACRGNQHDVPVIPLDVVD
Target sequence (P55212 194-293 limits assumed): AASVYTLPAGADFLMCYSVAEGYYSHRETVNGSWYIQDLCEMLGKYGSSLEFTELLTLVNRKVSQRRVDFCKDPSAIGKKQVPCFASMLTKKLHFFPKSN
MITF act: activators of MITF-driven TRPM1 promoter activity in SK-MEL-5 cells. activation, % at 12.5 µM. 0.75% of 300,000 active. SK-MEL-5 TRPM1-promoter luciferase, 24 h; % of positive control, neutral wells = 0;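 active = mean activation of at least 80% with every replicate also reaching 80%; inconclusive = mean reaches 80% but some replicate falls short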;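 note: 0% = neutral control wells and 100% = parthenolide positive control wells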
XiGFP reactiv: activators of X-chromosome reactivation in mouse fibroblasts; AID 743238; 0.055% of 360,000 active; activation, % at 7.58 µM; XiGFP mouse fibroblasts, % GFP-positive cells imaging, 3 d; cells co-treated with 5-aza-dC sensitizer; scaled so ellipticine positive control = 100%;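 active = mean normalized replicate activation at least 10% and every replicate at or above 10%; inconclusive = only one of the two criteria met; inactive = mean below 10% and not all replicates reach 10%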;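 note: 0% = median of on-plate neutral control wells and 100% = ellipticine 6 µM median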
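System: SV40-immortalized XiGFP fibroblast cells, line 68-5-11 / Incubation: 3-day compound exposure, then 15 min fixation at room temperature / Compound: single concentration per compound, delivered by pin transfer / Buffer or medium: DMEM plus 5-aza-dC sensitizer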
NSD2 HMT inh: inhibitors of human histone methyltransferase NSD2; AID 743445; inhibition, % at 12.5 µM; 0.54% of 310,000 active; NSD2 peptide methylation, AlphaScreen, 120 min; O96028; in the data active = inhibition above about 50%
Wnt bcat act: activates Wnt/beta-catenin signaling in a reporter cell assay; activator, plate reader; activation, % at 9.35 µM; 1.2% of 300,000 active; in the data active = activation above about 30%, passing the limit was not always enough; inconclusive = no clear call, values can overlap the other calls;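 note: 0% = neutral control wells and 100% = positive control wells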
Active calls of the source: *; ? = inconclusive; . = no result given.

SMILES	esBAF inh	CASP6 VEID inh	MITF act	XiGFP reactiv	NSD2 HMT inh	Wnt bcat act
O=C(NCCc1ccccc1)C(=Cc1ccc(C(=O)O)cc1)C(=O)NCCc1ccccc1	0	1	-7	0	-1	-1
C[C@@H]1CCCCO[C@@H](CN(C)S(C)(=O)=O)[C@H](C)CN([C@@H](C)CO)C(=O)c2cc(NC(=O)c3ccccc3)ccc2O1	6	-3	.	0	.	.
Cc1ccc2nc3ccc(N4CCCCCCC4)nn3c(=O)c2c1	60*	.	.	.	7	29
CCC(=O)N1CC[C@H]2[C@@H]1c1cc(-c3ccc(F)cc3)ccc1N(C)[C@H]2CO	7	-1	.	0	.	.
COc1ccc(NC(=O)N(C)C[C@H]2OCCCC[C@@H](C)Oc3ccc(NS(=O)(=O)c4ccc(Cl)cc4)cc3C(=O)N([C@H](C)CO)C[C@@H]2C)cc1	-1	-1	.	0	.	.
O=C(/C=C/c1ccc(-c2ccccc2[N+](=O)[O-])o1)c1ccco1	.	7	-8	1	17	172*
O=C(O)C1=CCC=CC1C(=O)O (centres undefined)	-2	68*	.	0	16	2
Cc1cc(NC(=O)c2ccccc2)ncc1NC(=O)c1cccs1	.	1	32	0	-4	13
COC(=O)c1c(NC(C)=O)sc(C(=O)Nc2ccccc2)c1C	31	0	36	0	-1	13
O=C(CSc1ccc(-c2cccs2)nn1)N1CCCCC1	33	.	12	.	.	.
O=S(=O)(c1ccccc1)N1CC[C@@H]2[C@H](CO)Nc3ccc(C#CC4CCCCC4)cc3[C@@H]21	.	1	.	0	.	.
CC1=C/C(=C/N(C)C)C(=O)O1	.	3	5	0	1	1
Cc1ccc(CC(=O)O/N=C(\N)c2cccc([N+](=O)[O-])c2)cc1	.	0	-5	0	.	4
Cc1c(C)c2c(C)nn(-c3ccccc3)c2[nH]c1=O	5	.	.	.	-1	.
Cn1cnc(S(=O)(=O)N2CC[C@@H]3[C@H]2c2cc(C4=CCCCC4)ccc2N[C@@H]3CO)c1	.	.	.	0	.	.
COc1ccc2oc(C(=O)N3CCCc4ccccc43)c(C)c2c1	75*	-2	68	0	-2	0
CCc1ccc(NCc2nc3ccccc3c(=O)[nH]2)cc1	3	.	21	.	.	35*
C[C@H](CO)N1C[C@H](C)[C@@H](CN(C)C(=O)Cc2ccccc2)OCCCC[C@H](C)Oc2ccc(NC(=O)CCC(F)(F)F)cc2C1=O	0	.	.	0	.	.
Cc1ccc(NC(=O)NCc2ccco2)cc1[N+](=O)[O-]	.	1	.	0	3	6
Nn1c(COc2cccc(Cl)c2)nc2ccccc2c1=O	44*	.	52	0	-1	.
CC(=O)c1ccc(NC(=S)N2CCC(Cc3ccccc3)CC2)cc1	.	-5	8	0	0	40*
O=C(Cc1cn2ccsc2n1)OCc1ccccc1	13	.	41	.	-1	-2
C/C=C/c1ccc([C@H]2[C@@H](CO)N(CC3CCCCC3)[C@@H]2CNC(C)C)cc1	.	-4	.	0	.	.
C[C@H](CO)N1C[C@H](C)[C@@H](CN(C)CC2CCCCC2)OCCCC[C@H](C)Oc2ccc(N(C)C)cc2C1=O	-4	-1	.	1	.	.
COc1cc(/C=C2/C(=N)N3C(=NC2=O)SN=C3S(C)(=O)=O)ccc1OC(=O)c1ccco1	-4	8	3	0	12	0
SMILES	esBAF inh	CASP6 VEID inh	MITF act	XiGFP reactiv	NSD2 HMT inh	Wnt bcat act
CO[C@H]1CN(C)C(=O)c2ccc(NS(=O)(=O)c3ccc(F)cc3)cc2OC[C@H](C)NC[C@@H]1C	.	0	.	0	.	.
Cn1cccc1C(=O)NCCc1ccc(Cl)cc1	57*	3	114*	0	.	26
S=c1[nH]nc(-c2cccnc2)n1/N=C/C=C/c1ccco1	-8	39*	-3	0	6	-8
COc1ccc2c3c(n(C)c2c1)[C@@H](CO)N(C(=O)Nc1ccccc1F)CC31CN(C)C1	.	.	.	1	.	.
O=C(c1nnc(-c2ccncc2)o1)c1ccccc1Cl	2	-7	-1	.	0	35*
CCCC1=NN2C(=N)/C(=C\c3ccc(SCc4ccco4)o3)C(=O)N=C2S1	-4	.	-6	.	.	.
CCn1c(Cl)c(C=O)s/c1=N\S(=O)(=O)c1ccccc1	-61	-4	-98	35*	.	-22
O=C(O)CSc1nnnn1-c1ccc2c(c1)OCCO2	-2	.	.	.	-2	3
Cn1c(SCC(=O)c2ccccc2)nnc1-c1ccc(O)cc1	24	.	23	.	1	64*
COc1ccc2c3c([nH]c2c1)[C@@H](CO)N(Cc1nccs1)CC31CCN(C(=O)C2CC2)CC1	.	-2	.	0	.	.
CCCC#Cc1ccc([C@@H]2[C@H]3CN(C(=O)Cc4cccnc4)CC(=O)N3[C@H]2CO)cc1	.	-1	.	0	.	.
C=CCOc1cccc(/C=C/c2nc3ccccc3c(=O)[nH]2)c1	-3	-11	82*	0	-2	12
COc1ccc2c3c([nH]c2c1)[C@@H](CO)N(S(C)(=O)=O)CC31CCN(C(=O)Cc2cccnc2)CC1	.	-1	.	0	.	.
O=C(N[C@H]1CC[C@@H](CCNS(=O)(=O)c2ccccc2)O[C@@H]1CO)c1cccnc1	4	-6	.	1	.	.
O=C1NC(=O)/C(=C/c2ccc(O)cc2)S1	.	8	27	0	1	?
CC(=O)N1CCN(c2ccc(NC(=O)c3cccc(Cl)c3Cl)cc2)CC1	-2	0	.	0	0	-1
CNC[C@@H]1Oc2c(NC(=O)NC(C)C)cccc2C(=O)N(C)C[C@H]1C	.	.	.	0	.	.
CC(C)CCN1C(=O)c2cccc3c(N)ccc(c23)C1=O	.	-4	.	99*	-60	22
CCC(=O)N[C@H]1C[C@@H]2O[C@H](CO)CC[C@@H]2O[C@@H]1CCc1ccc(-c2cccc(OC)c2)cc1	.	0	.	.	.	.
CCOC(=O)c1cc2cc3ccccc3cc2[nH]1	22	.	.	.	2	40*
COc1ccc(CN=C2NN=C(c3ccc(Cl)cc3)CS2)cc1	.	4	20	0	-2	1
O=C(O)c1c2c(nc3ccc(Cl)cc13)CCC2	-3	50*	-11	0	5	0
CS(=O)(=O)c1cccc(C(=O)Nc2ccc3c(c2)OCCCO3)c1	58*	0	81*	0	2	14
